In ChEMBL document CHEMBL4725483, “Simultaneous Inhibition of SIRT2 Deacetylase and Defatty-Acylase Activities via a PROTAC Strategy” (ACS Med Chem Lett, 2020):
Active and inactive are the calls of the source. The rule behind the calls is not given here.

Tests used:
[1] = biological target: T1, NAD-dependent protein deacetylase sirtuin-1 (Homo sapiens, UniProt Q96EB6); experiment: Inhibition of human SIRT1 deacetylation activity using H3K9Ac as substrate preincubated for 15 mins in presence of NAD+ followed by substrate addition by HPLC analysis
T1 sequence (Q96EB6 whole entry): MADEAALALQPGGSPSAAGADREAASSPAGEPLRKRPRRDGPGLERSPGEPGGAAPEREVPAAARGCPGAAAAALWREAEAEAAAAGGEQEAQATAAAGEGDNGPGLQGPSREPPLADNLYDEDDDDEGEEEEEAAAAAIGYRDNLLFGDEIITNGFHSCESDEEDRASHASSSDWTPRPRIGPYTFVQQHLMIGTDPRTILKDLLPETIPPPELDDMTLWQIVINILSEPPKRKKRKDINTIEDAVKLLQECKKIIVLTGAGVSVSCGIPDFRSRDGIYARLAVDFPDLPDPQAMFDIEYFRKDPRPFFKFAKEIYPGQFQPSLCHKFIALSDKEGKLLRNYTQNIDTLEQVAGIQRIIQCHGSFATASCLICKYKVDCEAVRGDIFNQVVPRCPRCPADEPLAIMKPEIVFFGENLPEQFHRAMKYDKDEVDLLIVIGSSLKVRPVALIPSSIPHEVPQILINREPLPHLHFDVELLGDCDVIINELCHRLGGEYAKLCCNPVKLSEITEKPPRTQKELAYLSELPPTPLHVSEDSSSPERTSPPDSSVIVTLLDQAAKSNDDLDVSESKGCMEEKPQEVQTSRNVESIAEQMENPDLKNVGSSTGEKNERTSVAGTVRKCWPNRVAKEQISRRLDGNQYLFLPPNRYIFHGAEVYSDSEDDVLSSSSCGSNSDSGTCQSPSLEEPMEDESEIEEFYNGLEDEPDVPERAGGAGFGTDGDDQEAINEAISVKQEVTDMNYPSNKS
Summary of the method: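 In vitro sirtuin reaction mixture with compound at a range of concentrations. Compound was preincubated with NAD+ and the enzyme before the substrate peptide was added. IC50 taken from the concentration series.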

[2] = biological target: Protein cereblon/NAD-dependent protein deacetylase sirtuin-3, mitochondrial (Homo sapiens) (UniProt Q9NTG7+Q96SW2); experiment: Protac activity at CRBN/SIRT3 in human BT549 cells assessed as SIRT3 degradation at 5 to 10 uM after 48 hrs by immunoblot analysis; assay type: cell-based; settings: BT-549, dose microM 5-10, time 48.0 hrs
Protein cereblon/NAD-dependent protein deacetylase sirtuin-3, mitochondrial (Homo sapiens), sequence (Q96SW2 whole entry, looked up): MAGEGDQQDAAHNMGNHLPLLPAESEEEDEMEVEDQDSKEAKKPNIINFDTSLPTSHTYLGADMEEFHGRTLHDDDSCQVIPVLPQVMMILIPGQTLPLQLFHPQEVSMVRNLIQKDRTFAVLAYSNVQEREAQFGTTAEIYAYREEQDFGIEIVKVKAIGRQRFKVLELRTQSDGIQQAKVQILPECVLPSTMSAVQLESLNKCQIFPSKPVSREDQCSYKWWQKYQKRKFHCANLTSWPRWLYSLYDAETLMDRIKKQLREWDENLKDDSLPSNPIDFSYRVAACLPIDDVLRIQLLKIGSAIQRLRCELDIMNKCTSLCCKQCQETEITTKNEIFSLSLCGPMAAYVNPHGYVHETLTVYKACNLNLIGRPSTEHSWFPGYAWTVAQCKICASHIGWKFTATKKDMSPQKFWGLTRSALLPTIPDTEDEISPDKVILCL
Protein cereblon/NAD-dependent protein deacetylase sirtuin-3, mitochondrial (Homo sapiens), sequence (Q9NTG7 whole entry, looked up): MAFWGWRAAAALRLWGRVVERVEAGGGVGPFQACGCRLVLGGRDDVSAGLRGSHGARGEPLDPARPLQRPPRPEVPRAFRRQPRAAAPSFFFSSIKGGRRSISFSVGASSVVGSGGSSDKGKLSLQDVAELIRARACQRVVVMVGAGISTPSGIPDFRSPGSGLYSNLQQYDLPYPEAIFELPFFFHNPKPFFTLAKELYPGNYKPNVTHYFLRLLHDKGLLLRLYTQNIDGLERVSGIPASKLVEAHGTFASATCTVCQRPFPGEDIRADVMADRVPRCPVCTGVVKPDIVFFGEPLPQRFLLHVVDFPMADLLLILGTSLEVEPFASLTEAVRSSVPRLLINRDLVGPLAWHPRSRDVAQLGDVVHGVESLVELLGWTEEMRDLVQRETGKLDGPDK
Summary of the method: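 MCF7 or BT-549 cells exposed to inhibitor at the indicated concentrations for 48 h; SIRT1, SIRT2 and SIRT3 levels read by immunoblot.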

[3] = biological target: T2, NAD-dependent protein deacetylase sirtuin-2 (Homo sapiens, UniProt Q8IXJ6); experiment: Inhibition of human SIRT2 defatty-acylation activity using peptide substrate preincubated in presence of NAD+ followed by substrate addition by HPLC analysis
T2 sequence (Q8IXJ6 whole entry): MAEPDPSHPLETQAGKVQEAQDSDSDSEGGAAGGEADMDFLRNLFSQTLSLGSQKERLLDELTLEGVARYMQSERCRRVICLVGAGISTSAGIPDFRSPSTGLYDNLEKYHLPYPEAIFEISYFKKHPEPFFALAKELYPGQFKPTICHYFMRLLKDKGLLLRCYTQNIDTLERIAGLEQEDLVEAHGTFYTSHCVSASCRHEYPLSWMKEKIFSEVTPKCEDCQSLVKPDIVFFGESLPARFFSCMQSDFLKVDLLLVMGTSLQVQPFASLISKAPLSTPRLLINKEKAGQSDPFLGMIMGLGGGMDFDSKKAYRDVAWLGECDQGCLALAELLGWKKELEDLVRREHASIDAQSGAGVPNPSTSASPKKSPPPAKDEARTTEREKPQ
Summary of the method: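 SIRT2 defatty-acylase reaction with compound at a range of concentrations. Compound was preincubated with NAD+ and SIRT2 before the peptide substrate was added. IC50 derived from the dose series.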

## CCCCCCCCCCCCCC(=S)NCCCC[C@H](NC(=O)CCOCCOCCOCCOCCNc1cccc2c1C(=O)N(C1CCC(=O)NC1=O)C2=O)C(=O)Nc1ccccc1 (stereo partly drawn)
[1]
  IC50: 41 µM
[2]
  Activity: inactive
[3]
  IC50: 0.11 µM
